For series [1], the system named is Trypanosoma cruzi. The experiment in a line: Antitrypanosomal activity against nifurtimox-sensitive Trypanosoma cruzi Tulahuen CL2 infected in Swiss mouse peritoneal macrophages assessed as inhibition of parasite growth measured after 7 days in presence of ABC transporter inhibitor, probenecid by spectrophotometric analysis. Particulars: Tulahuen CL2, Peritoneal macrophage, 168 h. It is filed as functional, organism-based. The method, boiled down:
(§1)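 Macrophage-hosted 7-day assay read with CPRG at 540 nm, with compound given together with an ABC transporter inhibitor: cyclosporine A 2 μM, probenecid 700 μM or verapamil 8 μM. IC50 from % reduction versus infected controls.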

The target in series [2] is UGT (Homo sapiens, UniProt O60656+O75310+O75795+P06133+P0DTE4+P0DTE5+P16662+P19224+P22309+P22310+P35503+P35504+P36537+P54855+Q6UWM9+Q9BY64+Q9HAW7+Q9HAW8+Q9HAW9). Nature of the series: Metabolic stability of the compound in human liver microsomes S9 fraction assessed as UGT-mediated metabolism by measuring parent compound remaining at 5 uM measured after 30 mins in presence of UDPGA by UPLC-MS analysis. It is filed as ADME, subcellular. Particulars: read-out: Stabilty. A digest of the protocol: (§2)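 Compound at 5 μM with 0.5 mg/mL male mouse or pooled human liver microsomes; reaction started with 2 mM UDPGA. Sampled at 0, 15, 30 and 60 min and quenched in cold acetonitrile with internal standard. Parent remaining measured by UPLC-MS/MS (MRM) as % of the 0 min value.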
A general note: Liver microsomes are vesicles of endoplasmic reticulum, rich in cytochrome P450 enzymes.

The nature of series [3]: Selectivity index, ratio of CC50 for human MRC-5 SV2 cells to IC50 for antitrypanosomal activity against nifurtimox-sensitive Trypanosoma cruzi Tulahuen CL2 infected in human MRC-5 SV2 cells. It is filed as toxicity, cell-based. As to conditions: read-out: Ratio CC50/IC50. A digest of the protocol: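 Ratio of MRC-5SV2 CC50 (3-day resazurin assay) to IC50 against T. cruzi amastigotes in MRC-5SV2 cells (7-day CPRG assay).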

Series [4] relates to UGT. The experiment in a line: Metabolic stability of the compound in mouse liver microsomes S9 fraction assessed as UGT-mediated metabolism by measuring parent compound remaining at 5 uM measured after 15 mins in presence of UDPGA by UPLC-MS analysis. It is filed as ADME, subcellular. Particulars: read-out: Stabilty. A digest of the protocol: as §2
Series [5] addresses CYP450 (Homo sapiens, UniProt P04798+P05177+P05181+P08684+P10632+P10635+P11509+P11712+P13584+P20813+P20815+P20853+P24462+P24903+P33260+P33261+P51589+P78329+P98187+Q02928+Q08477+Q16678+Q16696+Q5TCH4+Q6VVX0+Q7Z449+Q8TAV3+Q96SQ9+Q9HB55). Nature of the series: Metabolic stability of the compound in human liver microsomes S9 fraction assessed as CYP450-mediated metabolism by measuring parent compound remaining at 5 uM measured after 15 mins in presence of NADPH by UPLC-MS analysis. It is filed as ADME, subcellular. Particulars: read-out: Stabilty. A digest of the protocol: (§3)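 Compound at 5 μM with 0.5 mg/mL male mouse or pooled human liver microsomes in potassium phosphate buffer; reaction started with 1 mM NADPH. Samples taken at 0, 15, 30 and 60 min and quenched in cold acetonitrile with internal standard. Parent remaining quantified by UPLC-MS/MS in MRM mode and given as % of the 0 min value.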

For series [6], the system named is Trypanosoma cruzi. The experiment in a line: Antitrypanosomal activity against nifurtimox-sensitive Trypanosoma cruzi Tulahuen CL2 infected in Swiss mouse peritoneal macrophages assessed as inhibition of parasite growth measured after 7 days in presence of ABC transporter inhibitor, cyclosporine A by spectrophotometric analysis. It is filed as functional, organism-based. As to conditions: Tulahuen CL2, Peritoneal macrophage, 168 h. The method, boiled down: as §1

A short description of series [7]: Toxicity in Swiss webster mouse infected with Trypanosoma cruzi Y trypomastigotes assessed as animal survival at 2.5 to 25 mg/kg, po bid for 5 days treatment started at 6 days post-infection and measured at 34 days post-infection. It is filed as organism-based. Particulars: in vivo, dose 2.5-25 mg/kg, time 29 day. A digest of the protocol:
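Male Swiss Webster mice (18−20 g, 4−5 weeks) were infected i.p. with 10⁴ Y-strain bloodstream trypomastigotes from a donor mouse. Only mice with detectable parasitemia were treated, in groups of six. Oral gavage was given on days 6–10 post-infection, b.i.d. or q.d. as listed, in 10% Tween 80 vehicle, freshly prepared. Infected vehicle controls were included. Mortality was checked daily to 34 dpi as cumulative percentage.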

Series [8] has as its system Trypanosoma cruzi. Nature of the series: Antitrypanosomal activity against nifurtimox-sensitive Trypanosoma cruzi Tulahuen CL2 infected in human MRC-5 SV2 cells assessed as inhibition of parasite growth measured after 7 days by spectrophotometric analysis. It is filed as functional, organism-based. As to conditions: Tulahuen CL2, MRC-5 SV2, 168 h.
The subject of series [9] is UGT. The experiment in a line: Metabolic stability of the compound in mouse liver microsomes S9 fraction assessed as UGT-mediated metabolism by measuring parent compound remaining at 5 uM measured after 30 mins in presence of UDPGA by UPLC-MS analysis. It is filed as ADME, subcellular. Particulars: read-out: Stabilty. A digest of the protocol:
as §2

Series [10] deals with Trypanosoma cruzi. Nature of the series: Antitrypanosomal activity against nifurtimox-sensitive Trypanosoma cruzi Tulahuen CL2 infected in Swiss mouse peritoneal macrophages assessed as inhibition of parasite growth measured after 7 days in presence of ABC transporter inhibitor, verapamil by spectrophotometric analysis. It is filed as functional, organism-based. As to conditions: Tulahuen CL2, Peritoneal macrophage, 168 h. A digest of the protocol:
as §1

Series [11] concerns UGT. Nature of the series: Metabolic stability of the compound in mouse liver microsomes S9 fraction assessed as UGT-mediated metabolism by measuring parent compound remaining at 5 uM measured after 60 mins in presence of UDPGA by UPLC-MS analysis. It is filed as ADME, subcellular. As to conditions: read-out: Stabilty. The method, boiled down: as §2
The subject of series [12] is Trypanosoma cruzi. Nature of the series: Antitrypanosomal activity against intracellular amastigote form of Trypanosoma cruzi Y infected in Swiss Webster mouse cardiomyocytes assessed as inhibition of parasite growth incubated for 48 hrs by Giemsa staining based microscopic analysis. It is filed as functional, organism-based. As to conditions: Cardiac muscle cell. The method, boiled down: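 Primary 2D mouse embryo cardiac cell cultures, infected for 24 h, then washed and exposed for 48 h at 37 °C to a serial dilution. Cells fixed and stained with Giemsa; infected cells and parasites per infected cell scored in 200 host cells. Activity expressed from the inhibition index; two independent experiments run in duplicate.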

For series [13], the system named is CYP450. The experiment in a line: Metabolic stability of the compound in mouse liver microsomes S9 fraction assessed as CYP450-mediated metabolism by measuring parent compound remaining at 5 uM measured after 60 mins in presence of NADPH by UPLC-MS analysis. As to conditions: read-out: Stabilty. It is filed as ADME, subcellular. The method, boiled down: as §3

pIC50: −log10 of the molar value.

1 compound from ChEMBL document CHEMBL4811241, “Revisiting Pyrazolo[3,4-d]pyrimidine Nucleosides as Anti-Trypanosoma cruzi and Antileishmanial Agents” (J Med Chem, 2021) can be followed below.

What is called pIC50 is the IC50 on a negative log10 scale, so that one unit is a factor of ten.

As to `Nc1ncnc2c1c(-c1ccc(Cl)cc1)nn2[C@@H]1O[C@H](CO)[C@@H](O)[C@H]1O`, the pIC50 in the series on Trypanosoma cruzi [1] is under 4.19; with Trypanosoma cruzi [6], under 4.19; with Trypanosoma cruzi [8] it was 6.49; in the series on Trypanosoma cruzi [10], under 4.19; with Trypanosoma cruzi [12], 6.59. Also, the remaining at 0.5 h, 5 µM at UGT [2] turned out to be 106%; in the series with UGT [9] it was 115%. Further, the selectivity ratio in series [3] was over 197. Moreover, the remaining at 0.25 h, 5 µM with UGT [4] is 103%; at CYP450 [5] it was 102%. In addition, in series [7], the survival at 696 h was 83%. For the same compound, the remaining at 1 h, 5 µM in the series with UGT [11] was found to be 115%; with CYP450 [13], 108%.
